Screening results from PubChem BioAssay.
RAD52 inh = blocks human RAD52 DNA annealing; P43351; AID 651710; recombinant RAD52 DNA annealing, FRET fluorescence; inhibition, % at 18.7 µM; 360,000 tested, 0.46% active;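 active = every replicate showing at least 50% inhibition; inconclusive = mean inhibition at least 50% but not in every replicate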
Target sequence (P43351 whole entry, looked up): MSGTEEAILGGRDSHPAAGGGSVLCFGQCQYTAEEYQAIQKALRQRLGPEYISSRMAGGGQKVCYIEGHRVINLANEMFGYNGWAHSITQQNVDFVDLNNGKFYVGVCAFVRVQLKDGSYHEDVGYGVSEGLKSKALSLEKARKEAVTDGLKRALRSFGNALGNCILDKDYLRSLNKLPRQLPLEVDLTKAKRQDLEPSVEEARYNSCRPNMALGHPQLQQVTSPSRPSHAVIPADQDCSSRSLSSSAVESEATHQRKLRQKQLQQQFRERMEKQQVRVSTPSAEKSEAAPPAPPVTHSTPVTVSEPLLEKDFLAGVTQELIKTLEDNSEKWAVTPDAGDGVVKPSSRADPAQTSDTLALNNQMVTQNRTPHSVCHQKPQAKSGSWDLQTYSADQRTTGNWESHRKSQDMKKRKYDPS
Ecoli rRNA inh = inhibitors of bacterial rRNA selective over humanized ribosomes; AID 720706; E. coli WT GFP vs humanized-ribosome RFP mutants, fluorescence, 24 h; stronger effect = lower value; DMSO median 0, no signal -100; GFP signal change (wild-type ribosome), % (test concentration not listed); 350,000 tested, 1.6% active;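 active = significant combined selectivity score with lowered wild-type GFP, culture density cut under 30%, mutant RFP and density less affected; inactive = any of these conditions unmet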
E-sel inducer = E-selectin induction on HUVECs | HUVEC E-selectin immunofluorescence imaging; normalized: neutral wells 0, TNF-alpha wells 100 | AID 686992 | P16581 | 260,000 tested, 0.37% active | activation, % at 7.58 µM;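 active = mean E-selectin-positive cell signal at least 10% of the positive control, reached in at least 60% of replicates, without over 20% cell loss; inconclusive = no rule given, readout overlaps actives, possibly toxicity-flagged; inactive = the rest, including those meeting only one limit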
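Test system: HUVEC; input: 3,000 HUVEC/well; measured by: immunofluorescence imaging; read-out: % PE-positive cells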
RAD54 inh = blocks human RAD54 Holliday junction branch migration | Q92698 | FAM/BHQ fluorescence | inhibition, % at 10.4 µM | 360,000 tested, 0.14% active | AID 602329;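 active = mean normalized replicate activity at least 40 and at least half of replicates scoring 40 or more; inconclusive = only one of the two criteria met; inactive = mean below 40 and under half of replicates reaching 40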;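 also: 0% = median of neutral control wells and 100% = median of positive control wells; inhibitors cause a drop in the FAM fluorescence signal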
PglD inh = blocks C. jejuni PglD acetyltransferase activity | AID 602405 | inhibition, % at 12.5 µM | purified PglD enzyme, DTNB colorimetric CoA detection | 360,000 tested, 0.098% active; in the data active = inhibition above about 16%, passing the limit was not always enough; inconclusive = no clear call, values can overlap the other calls
Xi reactivation = reactivates the inactive X chromosome in mouse fibroblasts; XiGFP mouse fibroblasts, % GFP-positive cells imaging, 3 d; cells co-treated with 5-aza-dC sensitizer; scaled so ellipticine positive control = 100%; 360,000 tested, 0.055% active; activation, % at 7.58 µM;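 active = mean normalized replicate activation at least 10% and every replicate at or above 10%; inconclusive = only one of the two criteria met; inactive = mean below 10% and not all replicates reach 10%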;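 also: 0% = median of on-plate neutral control wells and 100% = ellipticine 6 µM median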
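System: SV40-immortalized XiGFP fibroblast cells, line 68-5-11 / Incubation: 3-day compound exposure, then 15 min fixation at room temperature / Compound: single concentration per compound, delivered by pin transfer / Buffer or medium: DMEM plus 5-aza-dC sensitizer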
AID977621 = wild-type E. coli growth inhibition versus H69 humanized strain – H69 mutant RFP, wild-type GFP, cherry-pick, dose response; activity change, negative = inhibition at 50 µM; shares compounds with Ecoli rRNA inh; AID 977621; fluorescence, 24 h; 1,900 tested, under 10 active;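 active = Wild-type ribosome reporter drop at least double the humanized mutant ribosome reporter drop, growth loss under a set limit; inconclusive = no clear call, values can overlap the other calls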;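 also: wild-type GFP and H69 mutant RFP strains grown together 50/50 in each well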
AID977628 = growth of wild-type and h24-humanized E. coli strains – h24 mutant RFP vs wild-type GFP, cherry-pick, dose response. activity change, negative = inhibition at 50 µM. E. coli WT GFP strain growth, fluorescence, 24 h. 1,900 tested, under 10 active. AID 977628. shares compounds with Ecoli rRNA inh;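 active = compound lowering the normal-ribosome reporter at least twice as much as the humanized-ribosome reporter, growth loss under a set limit; inconclusive = no clear call, values can overlap the other calls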;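 also: wild-type GFP and h24 humanized RFP strains co-cultured 1 to 1 per well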
* hit, by the source's call. Most compounds without a hit are left out; they make up all but 2% or so of the library.

What do the screens show for `COc1cc(NC(=O)c2ccc(Cl)cc2)c(OC)cc1NC(=O)CN1CCCCC1`?
RAD52 inh: 5.2; Ecoli rRNA inh: -26.3*; Xi reactivation: 0.0; AID977621: -11.1; AID977628: -10.1

Results for COC(=O)c1ccc(CCc2cc(O)c(Br)cc2O)cc1 ?
RAD52 inh: -53.2; Ecoli rRNA inh: -18.6*; E-sel inducer: -0.3; Xi reactivation: 0.0; AID977621: -9.47; AID977628: -3.46

How did CS(=O)(=O)NCCSc1cc(C(F)(F)F)nc2ccccc12 do in these assays?
RAD52 inh: -7.3; Ecoli rRNA inh: -19.6*; E-sel inducer: 0.9; Xi reactivation: 0.0; AID977628: inconclusive

What do the screens show for `CNC(=O)c1sc(-c2ccccn2)nc1C`?
RAD52 inh: -15.9; Ecoli rRNA inh: -23.3*; E-sel inducer: -3.7; Xi reactivation: 0.0; AID977621: -21.4; AID977628: -7.05

What do the screens show for `O=C(NCc1ccc2c(c1)OCO2)C1CCC(=O)N1C1CCCCC1` (stereo unspecified)?
RAD52 inh: -0.2; Ecoli rRNA inh: -23.4*; E-sel inducer: -0.1; RAD54 inh: -2.7; PglD inh: 2.9; Xi reactivation: -0.2; AID977621: -1.55; AID977628: inconclusive

What do the screens show for `COc1ccc(CNc2c(C(=O)O)cnc3c2cnn3C)cc1`?
RAD52 inh: -9.4; Ecoli rRNA inh: -18.1; RAD54 inh: 2.2; PglD inh: 0.9; Xi reactivation: 0.0

What do the screens show for `C[C@H](CO)N1C[C@H](C)[C@H](CN(C)C(=O)Nc2ccc(C(F)(F)F)cc2)Oc2ccc(NC(=O)C3CCCCC3)cc2C1=O`?
RAD52 inh: -26.9; Ecoli rRNA inh: -1.7; E-sel inducer: 1.2; RAD54 inh: 5.8; PglD inh: 1.5; Xi reactivation: 0.1

What do the screens show for `O=C1C2CC=CCC2C(=O)N1Cc1ccccc1` (stereo unspecified)?
RAD52 inh: -8.1; Ecoli rRNA inh: 5.9; RAD54 inh: -2.1; PglD inh: -2.1

Results for C[C@H]1CN([C@@H](C)CO)C(=O)Cc2cc(NC(=O)CCCN(C)C)ccc2O[C@H]1CN(C)Cc1ccc(Oc2ccccc2)cc1 ?
RAD52 inh: 42.1; Ecoli rRNA inh: -4.0; E-sel inducer: 0.5; RAD54 inh: 13.7; PglD inh: -1.9; Xi reactivation: 0.3

What do the screens show for `COc1ccccc1N(C)S(=O)(=O)c1ccc(C(=O)NC(C)c2ccccc2)cc1` (stereo unspecified)?
RAD52 inh: -16.8; Ecoli rRNA inh: -18.3*; E-sel inducer: 0.1; RAD54 inh: 3.1; PglD inh: -0.1; Xi reactivation: -0.2; AID977628: inconclusive

What do the screens show for `c1cncc(-c2ccc(C3[C@@H]4CN(Cc5nccs5)C[C@H]3N4)cc2)c1` (stereo partly specified)?
RAD52 inh: -1.8; Ecoli rRNA inh: 1.6; E-sel inducer: 0.1; Xi reactivation: 0.1

Results for CC(=O)N1CCOc2ccc(S(=O)(=O)N(C)c3ccc(C)cc3)cc21 ?
RAD52 inh: -13.9; Ecoli rRNA inh: -21.4*; RAD54 inh: -2.8; PglD inh: -2.5; Xi reactivation: 0.0; AID977621: -13.1

What do the screens show for `COc1ccc(Nc2nc(NCCO)nc(N3CCCC3)n2)cc1`?
RAD52 inh: -9.1; Ecoli rRNA inh: -16.1*; E-sel inducer: -0.1; RAD54 inh: -1.9; PglD inh: 5.5; Xi reactivation: 0.0; AID977621: -12.7; AID977628: inconclusive

What do the screens show for `COc1ccccc1CC(=O)NCCCc1ccccc1`?
RAD52 inh: 1.8; Ecoli rRNA inh: -23.0*; E-sel inducer: -0.1; RAD54 inh: -4.1; PglD inh: 2.9; Xi reactivation: 0.0; AID977621: -5.46; AID977628: inconclusive

What do the screens show for `Cc1ccc(S(=O)(=O)N(C)C[C@H]2OCc3cn(nn3)CCCC(=O)N([C@H](C)CO)C[C@H]2C)cc1`?
Ecoli rRNA inh: 0.9; E-sel inducer: 0.0; Xi reactivation: 0.2
